From article PMC10913540 (Journal of medicinal chemistry, 2021) come the findings set out here.

Data set [1] addresses T1, LMP2 (Homo sapiens, UniProt P28065). The data set can be described thus: In vitro proteasome activity assay, purified human 20S proteasome, Ac-PAL-AMC. As to conditions: P3-proline substitution of 21, purified proteasome. It counts as biochemical.
In data set [2] the target is X (Homo sapiens, UniProt P28074). The data set can be described thus: In vitro proteasome activity assay, purified human 20S proteasome, Ac-WLA-AMC. Type of data set: biochemical.
Data set [3] deals with T1, LMP2. The data set can be described thus: In-cellulo LMP2 inhibition in RPMI-8226/ABCB1 vs parental RPMI-8226 cells. It counts as cell-based. To be noted: either cell line. In a few lines:
(§1)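 Lysates (14,000 g, 20 min, 4 °C; 5 μg protein) in 20 mM Tris-HCl, 0.5 mM EDTA, 0.035% SDS, pH 8.0, received Ac-PAL-AMC (LMP2) or Ac-ANW-AMC (LMP7), each at 100 μM. Fluorescence (ex 360/em 460 nm) was read every minute for 1 h. IC50s were compared between lines.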

Data set [4] deals with LMP7 (Homo sapiens, UniProt P28062). The experiment in a line: In-cellulo LMP7 inhibition in RPMI-8226/ABCB1 vs parental RPMI-8226 cells. To be noted: Supple. Table S1. Type of data set: cell-based. In outline: as §1
Data set [5] addresses T2, ABCG2 (Homo sapiens, UniProt Q9UNQ0).
T2 sequence (Q9UNQ0 1-655): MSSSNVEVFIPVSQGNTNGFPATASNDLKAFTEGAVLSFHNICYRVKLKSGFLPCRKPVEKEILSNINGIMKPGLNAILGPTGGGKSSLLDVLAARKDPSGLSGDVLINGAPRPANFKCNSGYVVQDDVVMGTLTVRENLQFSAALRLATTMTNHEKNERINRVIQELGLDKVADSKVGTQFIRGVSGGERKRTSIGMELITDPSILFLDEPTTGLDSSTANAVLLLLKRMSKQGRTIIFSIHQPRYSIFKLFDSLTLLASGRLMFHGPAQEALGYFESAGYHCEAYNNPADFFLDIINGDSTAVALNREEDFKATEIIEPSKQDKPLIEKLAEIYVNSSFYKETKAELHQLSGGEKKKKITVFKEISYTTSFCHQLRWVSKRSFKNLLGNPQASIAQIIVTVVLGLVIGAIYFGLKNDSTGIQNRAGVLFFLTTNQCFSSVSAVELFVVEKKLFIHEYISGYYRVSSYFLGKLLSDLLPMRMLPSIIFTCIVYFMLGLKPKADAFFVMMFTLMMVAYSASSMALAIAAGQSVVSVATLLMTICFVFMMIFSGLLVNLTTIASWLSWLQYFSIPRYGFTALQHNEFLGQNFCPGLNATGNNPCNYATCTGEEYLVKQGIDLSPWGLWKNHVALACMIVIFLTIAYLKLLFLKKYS
The data set can be described thus: ABCG2 interaction assay. Type of data set: cell-based. To be noted: MDCKII/ABCG2 cells, PhA 1 μM; DB-60 (20) 2 or 5 μM, Ko143 0.2 μM.

Data set [6] can be described thus: In vitro metabolic stability in mouse whole blood. Type of data set: in vitro ADME. To be noted: ICR mice, 1 μM, 0, 10 and 30 min, compared with YU102. In outline:
(§2)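 Matrices came from male 7-week-old ICR mice: whole blood with 25 IU/mL heparin, and liver homogenised in ice-cold PBS (2.5 mL/g). After pre-incubation at 37 °C, test compound was added to 1 μM final. Sampling was at 0, 10 and 30 min for blood and 0, 10 and 20 min for liver. […] Remaining drug was measured by LC-MS/MS.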

The nature of data set [7]: In vitro metabolic stability in mouse liver homogenates. It counts as in vitro ADME. To be noted: ICR mice, 1 μM, 0, 10 and 20 min, compared with YU102. In outline: as §2
Data set [8] relates to IL-1α. The data set can be described thus: IL-1α release by LPS-activated BV-2 cells. It counts as cell-based, murine. To be noted: LPS 1 μg/mL. In outline: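 BV-2 microglia were stimulated with LPS (1 μg/mL). IL-1α in the culture supernatants was measured by sandwich ELISA. Supernatants and standards (seven serial twofold dilutions) sat overnight at 4 °C on capture-antibody plates, then went through detection antibody (1 h), avidin-HRP (30 min), substrate, and a 2N H2SO4 stop. A450 was read. Three technical replicates, SD shown.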

The target of data set [9] is LMP2 (Mus musculus, UniProt P28076). The experiment in a line: LMP2 activity in brain homogenates after single intravenous dosing. Type of data set: in vivo. To be noted: ICR mice, single intravenous dosing 10 mg/kg, 1-hour post-dosing.
For data set [10], the system named is Tg2576 mice. The experiment in a line: Morris water maze, probe trial and passive avoidance in Tg2576 mice. As to conditions: 10 mg/kg twice weekly for 3 weeks. Type of data set: in vivo, mouse. In a few lines: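 Tg2576 mice (9-month-old, acclimatised one month) were injected with 10 mg/kg twice weekly for 3 weeks. Morris water maze training ran on days 1–5: hidden platform 1–1.5 cm below 25 ± 1 °C water, three 60-s trials daily from randomised starts. The probe trial on day 6 tracked swimming for 60 s and recorded time in the former platform quadrant by video. Student's t-test, n=5.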

The test system of data set [11] is IL-1α. The experiment in a line: Serum IL-1α levels in Tg2576 mice. To be noted: 10 mg/kg twice weekly for 3 weeks, vs vehicle. Type of data set: in vivo, mouse. In a few lines:
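Serum from 9-month-old Tg2576 mice (dosed or vehicle) diluted 1:5, then incubated with IL-1α standards (seven serial twofold dilutions) on capture-antibody-coated plates for 2 h at room temperature. Five washes, detection antibody 1 h, avidin-HRP 30 min, five washes, substrate, stop with 2N H2SO4. Absorbance read at 450 nm; n=3.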

Data set [12] relates to retinal pigment epithelium (RPE). The data set can be described thus: RPE flat mounts, anti-β-catenin immunostaining. It counts as in vivo, mouse. In outline: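 After behaviour testing, eyes from treated Tg2576 mice and from age-matched non-transgenic ICR mice were fixed in 4% paraformaldehyde (1 h, RT). Eyecups were dissected, retina removed, and RPE sheets permeabilised (0.2% Triton X-100, 15 min) and blocked (3% BSA, 1 h). Sheets were stained with anti-β-catenin (1:100, overnight 4 °C), then Alexa 555 secondary (1:1000, 2 h RT), and imaged by confocal microscopy. Images are representative of 3 independent replicates.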

Data set [13] in a line: Observation of overt toxicity during treatment. It counts as in vivo. As to conditions: Tg2576 or non-transgenic ICR mice during the test period.

Some results are limits rather than exact numbers.

What is called IC50 is the concentration that inhibits the measured activity by half. As for `CC(C)C[C@H](NC(=O)[C@@H]1COCCCCCC(=O)N2CC(F)(F)C[C@H]2C(=O)N1)C(=O)[C@@]1(C)CO1` [compound 33, (3S,15aS)-14,14-Difluoro-N-((S)-4-methyl-1-((R)-2-methyloxiran-2-yl)-1-oxopentan-2-yl)-1,11-dioxotetradecahydropyrrolo[2,1-f][1]oxa[4,7]diazacyclotridecine-3-carboxamide], in [1], the “LMP2 inhibitory potency compared with 21” value is “LMP2 inhibitory potency similar to 21”. The same compound came in with a half-inhibitory concentration (IC50) in [2] greater than 10 µM.
With `CC(C)C[C@H](NC(=O)[C@@H]1COCCCCCC(=O)N2CCCC[C@H]2C(=O)N1)C(=O)[C@@]1(C)CO1` [compound 36, (3S,16aS)-N-((S)-4-Methyl-1-((R)-2-methyloxiran-2-yl)-1-oxopentan-2-yl)-1,11-dioxotetradecahydro-2H-pyrido[2,1-f][1]oxa[4,7]diazacyclotridecine-3-carboxamide], the “LMP2 inhibitory potency compared with 21” value in data set [1] is “substantial decrease in the LMP2 inhibitory potency”. This compound also had an IC50 in data set [2] greater than 10 µM.
`CC(C)C[C@H](NC(=O)[C@@H]1COCCCCCC(=O)N2C[C@H](F)C[C@H]2C(=O)N1)C(=O)[C@@]1(C)CO1` [compound 32, (3S,14S,15aS)-14-Fluoro-N-((S)-4-methyl-1-((R)-2-methyloxiran-2-yl)-1-oxopentan-2-yl)-1,11-dioxotetradecahydropyrrolo[2,1-f][1]oxa[4,7]diazacyclotridecine-3-carboxamide]: the “LMP2 inhibitory potency compared with 21” value in [1] is given as “substantial decrease in the LMP2 inhibitory potency”. Besides, the IC50 in data set [2] is greater than 10 µM.
With `CC(C)C[C@H](NC(=O)[C@@H]1COCCCCCC(=O)N2CC[C@H]2C(=O)N1)C(=O)[C@@]1(C)CO1` [compound 35, (10S,13S)-N-((S)-4-Methyl-1-((R)-2-methyloxiran-2-yl)-1-oxopentan-2-yl)-2,12-dioxo-8-oxa-1,11-diazabicyclo[11.2.0]pentadecane-10-carboxamide], the “LMP2 inhibitory potency compared with 21” value in [1] was “LMP2 inhibitory potency similar to 21”. This compound showed a half-inhibitory concentration (IC50) in data set [2] greater than 10 µM.
The compound `CC(C)C[C@H](NC(=O)[C@@H]1COCCCCCCC(=O)NCC(=O)N2CCC[C@H]2C(=O)N1)C(=O)[C@@]1(C)CO1` [compound 27, (3S,19aS)-N-((S)-4-Methyl-1-((R)-2-methyloxiran-2-yl)-1-oxopentan-2-yl)-1,12,15-trioxooctadecahydropyrrolo[2,1-f][1]oxa[4,7,10]triazacycloheptadecine-3-carboxamide] showed a concentration for half-maximal inhibition (IC50) in data set [2] greater than 10 µM. The “LMP2 inhibition in RPMI-8226/ABCB1 and parental RPMI-8226 cells” value in [3] is “no LMP2 inhibition in either cell line”.
As for `CC(C)C[C@H](NC(=O)[C@@H]1COCCCCCC(=O)N2CCC[C@@]2(C)C(=O)N1)C(=O)[C@@]1(C)CO1` [compound 34, (3S,15aS)-15a-Methyl-N-((S)-4-methyl-1-((R)-2-methyloxiran-2-yl)-1-oxopentan-2-yl)-1,11-dioxotetradecahydropyrrolo[2,1-f][1]oxa[4,7]diazacyclotridecine-3-carboxamide], in data set [1], the “LMP2 inhibitory potency compared with 21” value was “substantial decrease in the LMP2 inhibitory potency”. Also, the IC50 in data set [2] was greater than 10 µM.
For `CC(C)C[C@H](NC(=O)[C@@H]1Cc2ccc(cc2)OCCCCCCC(=O)N2CCC[C@H]2C(=O)N1)C(=O)[C@@]1(C)CO1` [compound 16, (1^2S,4S)-N-((S)-4-Methyl-1-((R)-2-methyloxiran-2-yl)-1-oxopentan-2-yl)-2,14-dioxo-7-oxa-3-aza-1(2,1)-pyrrolidina-6(1,4)-benzenacyclotetradecaphane-4-carboxamide], in data set [2], the half-maximal inhibitory concentration (IC50) is greater than 10 µM.
For `CC(C)C[C@H](NC(=O)[C@@H]1COCCCCCC(=O)NCC(=O)N2CCC[C@H]2C(=O)N1)C(=O)[C@@]1(C)CO1` [compound 26, (3S,18aS)-N-((S)-4-Methyl-1-((R)-2-methyloxiran-2-yl)-1-oxopentan-2-yl)-1,11,14-trioxohexadecahydro-6H-pyrrolo[2,1-f][1]oxa[4,7,10]triazacyclohexadecine-3-carboxamide], the IC50 in [2] was greater than 10 µM. The “LMP2 inhibition in RPMI-8226/ABCB1 and parental RPMI-8226 cells” value in [3] was “no LMP2 inhibition in either cell line”.
`C[C@]1(C(=O)[C@H](Cc2ccccc2)NC(=O)[C@@H]2COCCCCCC(=O)N3CCC[C@H]3C(=O)N2)CO1` [compound 25, (3S,15aS)-N-((S)-1-((R)-2-Methyloxiran-2-yl)-1-oxo-3-phenylpropan-2-yl)-1,11-dioxotetradecahydropyrrolo[2,1-f][1]oxa[4,7]diazacyclotridecine-3-carboxamide]: the concentration for half-maximal inhibition (IC50) in data set [2] is greater than 10 µM.
For `C[C@]1(C(=O)[C@H](Cc2ccccc2)NC(=O)[C@@H]2Cc3ccc(cc3)OCCCCCCCC(=O)N3CCC[C@H]3C(=O)N2)CO1` [compound 20, (1^2S,4S)-N-((S)-1-((R)-2-Methyloxiran-2-yl)-1-oxo-3-phenylpropan-2-yl)-2,15-dioxo-7-oxa-3-aza-1(2,1)-pyrrolidina-6(1,4)-benzenacyclopentadecaphane-4-carboxamide], the “fold decrease of LMP7 inhibition, RPMI-8226/ABCB1 vs parental RPMI-8226” value in data set [4] is listed as ~ 2 fold. The “inhibition of the ABCG2-mediated efflux of PhA (cellular accumulation of PhA)” value in [5] is “no inhibition of the ABCG2-mediated efflux of PhA”. For the same compound, the “metabolic stability in whole blood” value in data set [6] was “greater metabolic stability than YU102”. Besides, the “stability in liver homogenates” value in data set [7] is recorded as “superior to YU102”. Also, the “release of IL-1α by LPS-activated microglial BV-2 cells” value in data set [8] is “decreased the release of IL-1α”. In data set [9], the “inhibition of LMP2 activity in brain homogenates” value is given as “no appreciable inhibition of the LMP2 activity”. For the same compound, the “probe trial: percentage of time spent in the target quadrant” value in data set [10] (day 6, vs control) is reported as “higher than control mice”. Also, the “passive avoidance test: step-through latency” value in data set [10] (days 7-8, vs control) was “performed better in a fear-aggravated test (passive avoidance) than control mice”. Also, the “serum levels of IL-1α” value in data set [11] was “lower in Tg2576 mice receiving DB-60 (20) treatment than the control mice”. Further, the “RPE structure in Tg2576 mice” value in data set [12] (Tg2576 mice after behavior tests, anti-β-catenin staining) is “displayed the orderly structure”. For the same compound, the “RPE structural integrity in non-transgenic ICR mice” value in data set [12] (age-matching non-transgenic ICR mice treated with DB-60 (20)) is “not affected”. Besides, the overt toxicity entry in [13] is given as “No sign of overt toxicity”.
